The record followed here is ChEMBL document CHEMBL4118021, “Studies of TAK1-centered polypharmacology with novel covalent TAK1 inhibitors” (Bioorg Med Chem, 2017).

The source made the active and inactive calls. The rule behind the calls is not given here.

Test [1] concerns the target Receptor-interacting serine/threonine-protein kinase 4 (Homo sapiens) (UniProt P57078). Description: Inhibition of ANKRD3 in human SKCO1 cells at 1 uM after 4 hrs using biotin labeled TWLAIKCSPSLHVDDR probe by mass-spectrometric analysis relative to control. It is filed as cell-based.
Test [2] has as its target Tyrosine-protein kinase receptor UFO (Homo sapiens) (UniProt P30530). Description: Inhibition of AXL in human SKCO1 cells at 1 uM after 4 hrs using biotin labeled NCMLNENMSVCVADFGLSKK probe by mass-spectrometric analysis relative to control. It is filed as cell-based.
Test [3] deals with Serine/threonine-protein kinase MARK1 (Homo sapiens) (UniProt Q9P0L2). Description: Inhibition of MARK1 in human SKCO1 cells at 1 uM after 4 hrs using biotin labeled EVAVKIIDK probe by mass-spectrometric analysis relative to control. Type of test: cell-based.
The target in test [4] is Vascular endothelial growth factor receptor 1 (Homo sapiens) (UniProt P17948). The test is described as follows: Inhibition of human FLT1 (781 to 1239 residues) expressed in bacterial expression system assessed as enzyme activity at 1 uM by KINOMEScan assay relative to control. More on the design: scale not given: the % may be the effect or the level left. In short, it runs like this: (§1)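 In vitro ATP-site competition binding assay across a panel of 456 kinases, with compound tested at 1 and 10 μM.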

Test [5] concerns the target Mast/stem cell growth factor receptor Kit (Homo sapiens) (UniProt P10721). The test is described as follows: Inhibition of human KIT (571 to 952 residues) expressed in bacterial expression system assessed as enzyme activity at 1 uM by KINOMEScan assay relative to control. More on the design: scale not given: the % may be the effect or the level left. In short, it runs like this:
as §1

Test [6] addresses Serine/threonine-protein kinase RIO3 (Homo sapiens) (UniProt O14730). Description: Inhibition of full length human RIOK3 (1 to 519 residues) expressed in bacterial expression system assessed as enzyme activity at 10 uM by KINOMEScan assay relative to control. More on the design: scale not given: the % may be the effect or the level left. In short, it runs like this:
(§2)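 In vitro ATP-site competition binding assay (KinomeScan) across a panel of 456 kinases. Compound was tested at 1 and 10 μM. The read-out is the binding inhibition score relative to control.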

In test [7] the target is Dual specificity mitogen-activated protein kinase kinase 1 (Homo sapiens) (UniProt Q02750). The test is described as follows: Inhibition of full length human MEK1 (1 to 393 residues) expressed in mammalian expression system assessed as enzyme activity at 10 uM by KINOMEScan assay relative to control. More on the design: scale not given: the % may be the effect or the level left. In short, it runs like this: as §2

Test [8] has as its target Heterogeneous nuclear ribonucleoproteins A2/B1 (Homo sapiens) (UniProt P22626). The test is described as follows: Binding affinity to HNRNPA2B1 in human NCI-H23 cells at 1 uM by mass spectrometry based pull down assay. Type of test: cell-based.
Test [9] concerns the target Polyadenylate-binding protein 4 (Homo sapiens) (UniProt Q13310). The test is described as follows: Binding affinity to PABPC4 in human NCI-H23 cells at 1 uM by mass spectrometry based pull down assay. It is filed as cell-based.
In test [10] the target is Eukaryotic translation initiation factor 6 (Homo sapiens) (UniProt P56537). The test is described as follows: Binding affinity to EIF6 in human NCI-H23 cells at 1 uM by mass spectrometry based pull down assay. Type of test: cell-based.
Test [11] concerns the target Ras GTPase-activating-like protein IQGAP1 (Homo sapiens) (UniProt P46940). The test is described as follows: Binding affinity to IQGAP1 in human NCI-H23 cells at 1 uM by mass spectrometry based pull down assay. It is filed as cell-based.
Test [12] addresses Clustered mitochondria protein homolog (Homo sapiens) (UniProt O75153). Description: Binding affinity to CLUH in human NCI-H23 cells at 1 uM by mass spectrometry based pull down assay. Type of test: cell-based.
The target in test [13] is COP9 signalosome complex subunit 8 (Homo sapiens) (UniProt Q99627). The test is described as follows: Binding affinity to COPS8 in human NCI-H23 cells at 1 uM by mass spectrometry based pull down assay. It is filed as cell-based.
In test [14] the target is E3 ubiquitin-protein ligase UBR4 (Homo sapiens) (UniProt Q5T4S7). Description: Binding affinity to UBR4 in human NCI-H23 cells at 1 uM by mass spectrometry based pull down assay. It is filed as cell-based.
Test [15] deals with 80S Ribosome (Homo sapiens) (UniProt P08865+P42677+P62753+P15880+P23396+P61247+P62701+P22090+P46782+P62081+P62241+P46781+P46783+P62280+P25398+P62277+P62263+P62841+P62244+P62249+P08708+P62269+P39019+P60866+P63220+P62266+P62847+P62851+P62854+P62979+P62857+P62273+P62861+P39023+P36578+P46777+Q02878+P18124+P62424+P62917+P32969+P27635+P62906+P62913+P30050+P26373+P40429+P50914+P61313+P18621+Q07020+Q02543+P84098+P46778+P35268+P62829+P62750+P83731+P61254+P61353+P46776+P46779+P47914+P62888+P62899+P62910+P49207+P42766+P18077+Q9Y3U8+P83881+P61927+P61513+P63173+P62891+P62945+P05388+P05386). The test is described as follows: Binding affinity to RPS23 in human NCI-H23 cells at 1 uM by mass spectrometry based pull down assay. It is filed as cell-based.

The target in test [16] is Eukaryotic translation initiation factor 3 subunit I (Homo sapiens) (UniProt Q13347). Description: Binding affinity to EIF3I in human NCI-H23 cells at 1 uM by mass spectrometry based pull down assay. It is filed as cell-based.
The target in test [17] is Thioredoxin reductase 1, cytoplasmic (Homo sapiens) (UniProt Q16881). Description: Binding affinity to TXNRD1 in human NCI-H23 cells at 1 uM by mass spectrometry based pull down assay. Type of test: cell-based.
For test [18], the target named is ATP-dependent 6-phosphofructokinase, liver type (Homo sapiens) (UniProt P17858). The test is described as follows: Binding affinity to PFKL in human NCI-H23 cells at 1 uM by mass spectrometry based pull down assay. Type of test: cell-based.
The target in test [19] is Actin-related protein 2/3 complex subunit 2 (Homo sapiens) (UniProt O15144). Description: Binding affinity to ARPC2 in human NCI-H358 cells at 1 uM by mass spectrometry based pull down assay. It is filed as cell-based.
The target in test [20] is Ubiquitin-like modifier-activating enzyme 1 (Homo sapiens) (UniProt P22314). The test is described as follows: Binding affinity to UBA1 in human NCI-H358 cells at 1 uM by mass spectrometry based pull down assay. It is filed as cell-based.
Test [21] concerns the target Myosin regulatory light chain 12B (Homo sapiens) (UniProt O14950). Description: Binding affinity to MYL12B in human NCI-H358 cells at 1 uM by mass spectrometry based pull down assay. It is filed as cell-based.
The target of test [22] is Lysophosphatidylcholine acyltransferase 1 (Homo sapiens) (UniProt Q8NF37). Description: Binding affinity to LPCAT1 in human NCI-H358 cells at 1 uM by mass spectrometry based pull down assay. It is filed as cell-based.
For test [23], the target named is Phosphoglycerate kinase 1 (Homo sapiens) (UniProt P00558). The test is described as follows: Binding affinity to PGK1 in human NCI-H358 cells at 1 uM by mass spectrometry based pull down assay. It is filed as cell-based.
The target in test [24] is Actin-related protein 2/3 complex subunit 1B (Homo sapiens) (UniProt O15143). Description: Binding affinity to ARPC1B in human NCI-H358 cells at 1 uM by mass spectrometry based pull down assay. Type of test: cell-based.
Another test addresses Vinculin (Homo sapiens) (UniProt P18206). Description: Binding affinity to VCL in human NCI-H358 cells at 1 uM by mass spectrometry based pull down assay. It is filed as cell-based.

Vinculin (Homo sapiens), sequence (P18206 whole entry): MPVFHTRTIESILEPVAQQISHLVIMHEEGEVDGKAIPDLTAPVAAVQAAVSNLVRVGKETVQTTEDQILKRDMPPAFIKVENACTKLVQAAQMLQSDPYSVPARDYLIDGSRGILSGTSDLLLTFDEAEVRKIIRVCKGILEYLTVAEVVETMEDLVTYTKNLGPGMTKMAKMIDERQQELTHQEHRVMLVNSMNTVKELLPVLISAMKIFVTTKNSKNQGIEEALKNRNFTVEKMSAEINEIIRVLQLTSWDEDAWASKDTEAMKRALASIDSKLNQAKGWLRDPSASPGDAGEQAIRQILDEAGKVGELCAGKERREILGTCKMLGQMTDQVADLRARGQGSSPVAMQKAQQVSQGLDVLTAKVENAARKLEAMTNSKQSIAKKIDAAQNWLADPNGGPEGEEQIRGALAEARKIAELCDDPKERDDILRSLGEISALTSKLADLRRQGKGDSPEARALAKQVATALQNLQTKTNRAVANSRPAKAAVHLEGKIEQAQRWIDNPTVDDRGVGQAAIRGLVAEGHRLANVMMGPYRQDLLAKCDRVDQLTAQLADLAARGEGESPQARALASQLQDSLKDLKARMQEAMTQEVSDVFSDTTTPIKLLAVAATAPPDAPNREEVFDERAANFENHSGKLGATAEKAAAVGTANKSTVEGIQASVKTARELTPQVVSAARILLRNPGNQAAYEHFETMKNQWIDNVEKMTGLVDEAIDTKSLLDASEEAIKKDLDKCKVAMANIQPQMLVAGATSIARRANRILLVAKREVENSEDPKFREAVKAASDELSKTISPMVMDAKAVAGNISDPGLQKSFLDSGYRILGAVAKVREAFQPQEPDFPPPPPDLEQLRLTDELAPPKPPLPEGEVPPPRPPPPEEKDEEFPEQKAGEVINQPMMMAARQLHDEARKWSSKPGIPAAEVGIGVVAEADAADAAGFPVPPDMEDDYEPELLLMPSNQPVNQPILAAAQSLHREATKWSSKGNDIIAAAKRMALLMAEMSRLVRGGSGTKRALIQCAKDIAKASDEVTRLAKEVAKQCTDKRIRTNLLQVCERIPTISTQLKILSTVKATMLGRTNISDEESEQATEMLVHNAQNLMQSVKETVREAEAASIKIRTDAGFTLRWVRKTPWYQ
Phosphoglycerate kinase 1 (Homo sapiens), sequence (P00558 whole entry): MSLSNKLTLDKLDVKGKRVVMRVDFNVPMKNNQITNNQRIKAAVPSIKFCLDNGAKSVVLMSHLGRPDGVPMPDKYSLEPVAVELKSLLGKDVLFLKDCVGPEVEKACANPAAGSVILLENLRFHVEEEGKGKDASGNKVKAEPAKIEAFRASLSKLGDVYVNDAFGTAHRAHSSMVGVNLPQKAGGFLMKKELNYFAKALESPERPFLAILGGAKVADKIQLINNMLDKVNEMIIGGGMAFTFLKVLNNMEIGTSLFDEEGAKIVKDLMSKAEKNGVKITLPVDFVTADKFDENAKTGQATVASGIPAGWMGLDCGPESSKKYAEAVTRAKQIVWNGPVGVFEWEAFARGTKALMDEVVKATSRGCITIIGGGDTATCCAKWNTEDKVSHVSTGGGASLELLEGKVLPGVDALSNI
Vascular endothelial growth factor receptor 1 (Homo sapiens), sequence (P17948 whole entry, the tested form may be a part): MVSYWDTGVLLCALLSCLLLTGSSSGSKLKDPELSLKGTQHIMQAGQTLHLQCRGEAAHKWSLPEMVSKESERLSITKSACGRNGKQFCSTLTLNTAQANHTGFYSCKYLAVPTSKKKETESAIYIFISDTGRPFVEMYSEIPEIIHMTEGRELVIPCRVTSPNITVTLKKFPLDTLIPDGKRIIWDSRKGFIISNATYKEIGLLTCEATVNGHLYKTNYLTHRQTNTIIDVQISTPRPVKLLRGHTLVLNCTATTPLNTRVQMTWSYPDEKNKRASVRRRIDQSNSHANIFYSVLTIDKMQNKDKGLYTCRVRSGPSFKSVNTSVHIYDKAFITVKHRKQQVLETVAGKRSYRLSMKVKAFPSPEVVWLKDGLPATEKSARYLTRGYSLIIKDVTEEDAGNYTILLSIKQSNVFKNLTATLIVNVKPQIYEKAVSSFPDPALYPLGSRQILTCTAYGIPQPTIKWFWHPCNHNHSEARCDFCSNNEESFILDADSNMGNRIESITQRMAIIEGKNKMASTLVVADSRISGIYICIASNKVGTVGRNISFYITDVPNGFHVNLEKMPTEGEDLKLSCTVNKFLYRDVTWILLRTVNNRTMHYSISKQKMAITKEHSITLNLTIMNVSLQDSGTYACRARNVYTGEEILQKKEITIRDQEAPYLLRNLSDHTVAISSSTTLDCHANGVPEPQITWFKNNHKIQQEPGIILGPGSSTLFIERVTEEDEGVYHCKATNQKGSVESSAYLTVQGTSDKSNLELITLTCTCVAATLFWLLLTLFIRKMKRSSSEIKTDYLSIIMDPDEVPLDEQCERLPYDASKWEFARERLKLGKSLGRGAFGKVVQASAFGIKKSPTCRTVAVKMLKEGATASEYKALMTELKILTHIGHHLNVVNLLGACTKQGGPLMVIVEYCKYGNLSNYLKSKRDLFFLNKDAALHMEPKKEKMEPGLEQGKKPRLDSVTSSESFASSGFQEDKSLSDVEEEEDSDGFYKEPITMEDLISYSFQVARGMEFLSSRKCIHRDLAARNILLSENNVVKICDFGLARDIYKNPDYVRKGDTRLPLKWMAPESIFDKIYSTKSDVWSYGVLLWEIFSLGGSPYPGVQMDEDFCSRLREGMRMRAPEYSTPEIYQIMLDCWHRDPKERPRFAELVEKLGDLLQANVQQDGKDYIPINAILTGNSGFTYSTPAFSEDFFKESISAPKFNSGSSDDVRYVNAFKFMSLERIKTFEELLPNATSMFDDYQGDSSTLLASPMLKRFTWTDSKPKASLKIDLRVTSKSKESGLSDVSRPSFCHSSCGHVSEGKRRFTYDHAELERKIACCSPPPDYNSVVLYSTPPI
Serine/threonine-protein kinase MARK1 (Homo sapiens), sequence (Q9P0L2 whole entry, looked up, the tested form may be a part): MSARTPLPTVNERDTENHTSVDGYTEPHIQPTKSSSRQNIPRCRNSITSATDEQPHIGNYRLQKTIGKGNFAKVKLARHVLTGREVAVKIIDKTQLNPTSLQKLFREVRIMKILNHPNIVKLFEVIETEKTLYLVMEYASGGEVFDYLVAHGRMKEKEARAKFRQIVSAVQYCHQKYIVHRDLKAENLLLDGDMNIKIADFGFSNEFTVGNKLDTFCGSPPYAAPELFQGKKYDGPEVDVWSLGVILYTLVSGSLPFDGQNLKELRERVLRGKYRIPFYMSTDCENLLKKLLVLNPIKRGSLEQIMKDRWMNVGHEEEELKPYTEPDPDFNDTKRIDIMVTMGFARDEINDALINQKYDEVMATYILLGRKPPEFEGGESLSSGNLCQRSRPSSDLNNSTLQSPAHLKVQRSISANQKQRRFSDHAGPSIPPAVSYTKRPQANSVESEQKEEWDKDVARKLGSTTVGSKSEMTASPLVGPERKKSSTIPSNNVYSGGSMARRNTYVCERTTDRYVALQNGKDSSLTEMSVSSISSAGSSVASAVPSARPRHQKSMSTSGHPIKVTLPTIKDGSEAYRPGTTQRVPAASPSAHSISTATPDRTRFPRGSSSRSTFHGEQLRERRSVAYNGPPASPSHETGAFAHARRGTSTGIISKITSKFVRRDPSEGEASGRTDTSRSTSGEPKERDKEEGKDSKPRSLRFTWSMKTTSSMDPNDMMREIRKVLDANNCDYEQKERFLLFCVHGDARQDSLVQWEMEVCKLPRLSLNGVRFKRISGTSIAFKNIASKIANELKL
Thioredoxin reductase 1, cytoplasmic (Homo sapiens), sequence (Q16881 whole entry): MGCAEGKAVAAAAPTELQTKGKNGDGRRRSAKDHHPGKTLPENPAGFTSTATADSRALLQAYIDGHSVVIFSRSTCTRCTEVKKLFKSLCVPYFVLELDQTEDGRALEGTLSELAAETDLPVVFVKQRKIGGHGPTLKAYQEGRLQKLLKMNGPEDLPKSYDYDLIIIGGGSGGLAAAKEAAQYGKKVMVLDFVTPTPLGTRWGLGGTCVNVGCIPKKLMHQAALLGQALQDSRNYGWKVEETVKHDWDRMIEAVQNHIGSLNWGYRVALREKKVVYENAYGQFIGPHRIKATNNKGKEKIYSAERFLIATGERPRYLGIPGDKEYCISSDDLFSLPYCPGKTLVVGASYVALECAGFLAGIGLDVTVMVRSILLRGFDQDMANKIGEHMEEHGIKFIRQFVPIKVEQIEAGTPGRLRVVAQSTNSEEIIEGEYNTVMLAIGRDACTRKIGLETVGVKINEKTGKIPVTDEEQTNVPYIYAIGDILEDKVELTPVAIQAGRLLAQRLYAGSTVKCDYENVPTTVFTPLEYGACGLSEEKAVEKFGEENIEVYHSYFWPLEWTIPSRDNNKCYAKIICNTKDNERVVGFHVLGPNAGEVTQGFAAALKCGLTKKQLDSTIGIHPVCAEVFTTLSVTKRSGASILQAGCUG
Dual specificity mitogen-activated protein kinase kinase 1 (Homo sapiens), sequence (Q02750 whole entry, the tested form may be a part): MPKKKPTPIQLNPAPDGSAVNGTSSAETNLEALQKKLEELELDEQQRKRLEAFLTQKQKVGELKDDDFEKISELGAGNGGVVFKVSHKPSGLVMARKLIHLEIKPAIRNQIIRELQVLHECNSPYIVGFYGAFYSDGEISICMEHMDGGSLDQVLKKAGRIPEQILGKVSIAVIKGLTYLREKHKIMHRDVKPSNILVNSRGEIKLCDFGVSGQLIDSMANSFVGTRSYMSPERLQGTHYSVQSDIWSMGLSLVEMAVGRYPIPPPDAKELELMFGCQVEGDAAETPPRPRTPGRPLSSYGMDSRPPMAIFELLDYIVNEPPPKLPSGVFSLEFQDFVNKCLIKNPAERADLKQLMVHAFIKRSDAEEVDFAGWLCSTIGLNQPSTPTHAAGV
Myosin regulatory light chain 12B (Homo sapiens), sequence (O14950 whole entry): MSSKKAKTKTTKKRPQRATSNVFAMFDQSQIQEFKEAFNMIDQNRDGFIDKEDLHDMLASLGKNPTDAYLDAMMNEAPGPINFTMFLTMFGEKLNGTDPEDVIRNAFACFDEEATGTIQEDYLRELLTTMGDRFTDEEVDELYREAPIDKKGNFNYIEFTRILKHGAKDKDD

Take `C=CC(=O)Nc1ccccc1Nc1nc(Nc2ccc(N3CCN(C)CC3)cc2)ncc1Cl`: the inhibition – broadly, the drop in the measured response relative to a control, in per cent – in test [1] was -0.1%; in [2] it was 27.2%; in [3] it was -5.7%.
Take `COc1cc(O)c2c(c1)/C=C/C[C@H](O)[C@H](O)C(=O)/C=C\C[C@H](C)OC2=O`: the Activity came to 16% in test [4], 20% in [5], 0% in test [6] and 0.05% in test [7].
As to `C=CC(=O)Nc1ccccc1Nc1nc(Nc2ccc(N3CCN(CCOCCOCCOCCNC(=O)CCCC[C@@H]4SC[C@@H]5NC(=O)N[C@@H]54)CC3)cc2)ncc1Cl`, the outcome in test [8], in test [9], in test [10], in test [11], in test [12] and in test [13] was Active. Besides, the outcome in test [14], in [15], in [16], in [17], in [18] and in test [19] was Active. For the same compound, the result (in test [20]; in test [21]; in test [22]; in test [23]; in test [24]; on Vinculin (Homo sapiens)) was Active.
